Reference: BindingDB's records for doi:10.1021/acs.jmedchem.8b00566 (Research Triangle Institute, 2018)

How the values were obtained:
[1] = molecular target: T1, Sodium-dependent serotonin transporter (Homo sapiens, UniProt P31645); assay: Inhibition of human SERT expressed in HEK293 cells assessed as reduction in SERT-mediated substrate uptake after 30 mins by fluorescence-based assay
In short: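 HEK293 cells stably expressing human SERT were plated at 15000 cells/well in DMEM + 1% dialyzed FBS for at least 6 h. Medium was replaced with 20 mM HEPES/HBSS pH 7.4 and drug was added for 30 min at 37 °C. Fluorescent uptake dye was then added and read after 30 min at 37 °C (ex 440/em 520 nm). IC50 came from nonlinear regression of fluorescence versus concentration.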

[2] = molecular target: T1, Sodium-dependent serotonin transporter; assay: Displacement of [3H]-Paroxetine from recombinant human full length SERT after 60 mins by scintillation counting
In short: (§1)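 Outsourced radioligand displacement panel run to the provider's standard protocols. Full concentration–displacement curves were run in duplicate. IC50 came from nonlinear regression. Ki was calculated by Cheng–Prusoff from the IC50, the radioligand concentration and historical Kd values of the ligand.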

[3] = molecular target: Kappa-type opioid receptor (Homo sapiens, UniProt P41145); assay: Binding affinity to human full length KOR after 60 mins by radioligand-based scintillation counting; in short: as §1
Kappa-type opioid receptor, sequence (P41145 whole entry): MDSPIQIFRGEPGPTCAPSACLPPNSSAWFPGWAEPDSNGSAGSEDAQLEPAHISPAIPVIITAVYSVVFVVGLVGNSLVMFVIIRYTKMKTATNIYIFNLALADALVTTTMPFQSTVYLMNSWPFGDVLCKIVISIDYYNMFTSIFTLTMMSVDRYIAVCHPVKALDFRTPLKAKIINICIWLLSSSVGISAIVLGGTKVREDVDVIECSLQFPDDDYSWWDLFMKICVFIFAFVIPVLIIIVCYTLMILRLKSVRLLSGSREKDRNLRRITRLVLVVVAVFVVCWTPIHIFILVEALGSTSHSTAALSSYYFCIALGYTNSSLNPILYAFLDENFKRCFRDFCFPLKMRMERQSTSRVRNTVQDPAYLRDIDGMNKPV

T1 sequence (P31645 whole entry): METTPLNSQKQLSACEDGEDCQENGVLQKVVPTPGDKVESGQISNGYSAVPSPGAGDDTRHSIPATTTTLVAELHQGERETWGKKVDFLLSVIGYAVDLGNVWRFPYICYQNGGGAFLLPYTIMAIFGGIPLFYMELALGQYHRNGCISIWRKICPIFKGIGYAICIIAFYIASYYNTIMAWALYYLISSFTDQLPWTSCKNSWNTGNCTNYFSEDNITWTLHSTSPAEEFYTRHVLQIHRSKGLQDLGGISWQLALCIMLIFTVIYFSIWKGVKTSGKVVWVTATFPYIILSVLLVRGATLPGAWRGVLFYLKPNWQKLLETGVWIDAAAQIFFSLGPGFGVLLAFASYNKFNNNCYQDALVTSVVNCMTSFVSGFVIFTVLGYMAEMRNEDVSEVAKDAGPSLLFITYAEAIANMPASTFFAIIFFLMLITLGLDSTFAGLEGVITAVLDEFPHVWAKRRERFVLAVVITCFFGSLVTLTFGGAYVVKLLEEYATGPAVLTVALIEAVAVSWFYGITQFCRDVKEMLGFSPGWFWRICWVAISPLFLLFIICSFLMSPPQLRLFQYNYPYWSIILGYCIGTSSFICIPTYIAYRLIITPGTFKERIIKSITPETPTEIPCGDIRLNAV

COCc1ccc(-c2ccc(N(C[C@@H](N)[C@@H](C)OC)C(=O)[C@@H]3C[C@H]3c3ccccn3)cc2)cc1
IC50 [1]: 25.1 µM | Ki [2]: 0.75 µM | Ki [3]: 2.29 µM
